The entries come from a sample that favours hits as a whole.
Fh CTSL1 inh – blocks F. hepatica cathepsin L1 in PFM18AAP counter-screen. inhibition, % at 5.96 µM. AID 1906. recombinant F. hepatica cathepsin L1, Z-Leu-Arg-MCA fluorescence. hit rate 0.49% among 300,000;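 active = inhibition above the mean of all tested compounds plus 3 SD, set per screening campaign, cut at about 17% in these data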;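 also: 0% = plate median of test compound wells and 100% = 1 µM Z-Phe-Ala-diazomethylketone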
UPR CHOP act – activators of apoptotic arm of unfolded protein response (CHOP) | CHO-CHOP luciferase reporter, UPR activation, luminescence; percent of tunicamycin response over DMSO baseline | activation, % at 10 µM | hit rate 0.34% among 330,000 | AID 449763;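 active = at 10 µM dose, activation of 40% or more, normalized to positive control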;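 also: 100% = tunicamycin at 10 µg/mL and 0% = DMSO alone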
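Evaluation: % reporter activation, DMSO baseline versus tunicamycin full activation; System: CHO-CHOP luciferase reporter cell line; Input: 500 cells/well; Incubation: 6 h compound treatment, 37 °C; Measured by: Steady-Glo luciferase luminescence; Dosing: one dose, 10 µM in 0.5% DMSO; Buffer or medium: F12 medium, 10% FBS; Benchmarks: positive tunicamycin 10 µg/mL, negative DMSO alone.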
UPR XBP1 act – activators of adaptive arm of unfolded protein response (XBP1). CHO-XBP1 luciferase reporter, IRE1-XBP1 UPR activation, luminescence; percent of tunicamycin response, DMSO as zero. activation, % at 20 µM. hit rate 0.33% among 330,000. AID 463104;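 active = versus positive control, 20 µM dose yields 30% or more activation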;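 also: 100% = tunicamycin at 10 µg/mL and 0% = DMSO only wells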
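Material: CHO cell line with stable XBP1 luciferase reporter; buffer or medium: F12 medium containing 10% fetal bovine serum; compound: single point, 20 µM final compound, 1% DMSO; incubation: 6 h treatment, 37 °C; measured by: glow luminescence from Steady-Glo reagent; evaluation: activation, % of tunicamycin; control set: tunicamycin high, DMSO low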
CHOP inh – blocks CHOP induction under ER stress; hit rate 3.8% among 220,000; CHO-K1 CHOP-promoter luciferase, tunicamycin-induced, 15-18 h; inhibition, % at 10 µM;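 active = compounds that reduced the stress-induced luciferase reporter signal by more than about 70% of percent inhibition, limit read from the data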;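 also: 0% = tunicamycin plus vehicle and 100% = wells without tunicamycin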
UCH37 DUB inh – blocks the human deubiquitinase UCH37; purified proteasome/UCH37, Ub-AMC cleavage fluorescence; inhibition, % (concentration not given with the values); hit rate 0.33% among 330,000;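 active = mean inhibition over replicate wells above about 20%, limit read from the data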;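 also: 0% = compound-free wells with enzyme and 100% = wells lacking proteasome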
Target sequence (Q9Y5K5 whole entry, looked up): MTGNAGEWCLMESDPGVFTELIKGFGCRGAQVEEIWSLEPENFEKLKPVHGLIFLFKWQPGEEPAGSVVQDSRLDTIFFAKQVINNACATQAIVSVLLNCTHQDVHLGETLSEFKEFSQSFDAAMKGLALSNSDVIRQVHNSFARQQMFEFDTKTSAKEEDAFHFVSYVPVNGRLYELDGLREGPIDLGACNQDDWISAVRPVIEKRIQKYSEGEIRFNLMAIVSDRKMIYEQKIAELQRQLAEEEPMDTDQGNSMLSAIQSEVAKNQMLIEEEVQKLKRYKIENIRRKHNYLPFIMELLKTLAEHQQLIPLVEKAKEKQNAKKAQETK
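assay system = human UCH37 enzyme supplied as purified proteasome complex | amount = proteasome at 0.15 nM in the dispensed enzyme solution | schedule = 30 min compound-proteasome preincubation then 25 min substrate reaction, room temperature | measured by = fluorescence, ex 355 nm, em 460 nm | benchmarks = no-proteasome wells (full inhibition) and compound-free wells (no inhibition)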
The depositor's hits bear a star; · = not tested or not shown.

SMILES	Fh CTSL1 inh	UPR CHOP act	UPR XBP1 act	CHOP inh	UCH37 DUB inh
CCN1CCN(C(=O)/C=C/c2cccc(Cl)c2)CC1	4	4	-3	·	5
NC(=NC(=O)c1ccc(OCC(F)(F)F)nc1)c1ccc(Cl)cc1	10	-2	-2	82*	3
Cc1nc2sc(C(c3ccc(Cl)cc3)N3CCN(c4ccccc4F)CC3)c(O)n2n1 (stereo not drawn)	-3	-2	-3	83*	2
O=C(c1cccc(Br)c1)N1CCN(c2ccc(N3CCOCC3)nn2)CC1	18*	1	0	·	-156
O=C(N/N=C/c1cccnc1)c1ccc(NC(=O)C(c2ccccc2)c2ccccc2)cc1	1	-1	-3	78*	·
O=C(c1ccccc1Nc1ccc(SC(F)F)cc1)N1CCCCCC1	1	-1	-1	86*	3
O=Nc1c(-c2cccc([N+](=O)[O-])c2)nc2ncccn12	1	131*	9	34	·
CC(C)CC(NC(=O)CCl)c1ccccc1 (stereo not drawn)	15	0	-3	19	1
O=C(Nc1nnc(-c2ccc3c(c2)CCCC3)o1)c1c(F)cccc1F	3	-4	-2	13	0
COc1ccc(-n2cnc3scc(-c4ccc(OC)c(OC)c4)c3c2=O)cc1	0	0	1	76*	1
COc1ccc(CCNC(=O)CS(=O)(=O)c2cn(CC(=O)N(C(C)C)C(C)C)c3ccccc23)cc1OC	17*	1	-1	·	0
CC(N=C1CC(C)(C)CC(=O)/C1=C(\O)CCCN1C(=O)c2ccccc2C1=O)C(=O)O (stereo not drawn)	·	·	·	·	1
Cc1cccc(NC(=O)CSc2nc3nc4c(cc3c(=O)n2-c2ccccc2)CCCC4)c1	1	5	2	80*	-3
COc1ccc(C=NNC(=O)c2ccccc2Cl)cc1COc1c(F)c(F)c(F)c(F)c1F	·	·	·	·	2
Cn1nc(-c2ccc(N3CCCCC3)c(NC(=O)c3ccco3)c2)c2ccccc2c1=O	4	4	17	88*	-9
COc1ccc(-c2nn(-c3ccccc3)cc2/C=C/C(=O)OCC(=O)Nc2ccc(C#N)cc2)cc1	-10	3	0	66	-24
Cc1cc(-n2c(SCC(=O)NCc3cccs3)nc3n[nH]c(C)c3c2=N)ccc1Cl	2	7	9	81*	-3
Cc1ccc(-n2c(C)cc(/C=N/NC(N)=S)c2C)cc1	31*	8	17	-4	·
COc1ccc(/C=C(/NC(=O)c2ccc(C)cc2)C(=O)NCc2ccncc2)cc1	21*	0	-4	·	6
Cc1cccc(C)c1NC(=O)CNCC(=O)Nc1c(C)cccc1C	3	-2	-2	·	2
Cc1ccc(N2C(=O)c3cccc4c([N+](=O)[O-])ccc(c34)C2=O)c2cccnc12	-2	-3	-4	95*	-15
CC(=O)n1cc(N(C(=O)CCl)c2ccc(Cl)cc2)c2ccccc21	6	-8	-8	107*	4
O=[N+]([O-])c1cccc(-c2noc3c2-c2nc(Cc4cccc5ccccc45)sc2CC3)c1	1	-1	3	·	0
CCCCN1/C(=C/c2ccc3ccccc3[n+]2CC)Sc2ccccc21	·	8	0	84*	4
COc1ccc(C=NOCC(=O)OCC(=O)N(C)c2ccccc2)cc1	·	·	·	·	2
SMILES	Fh CTSL1 inh	UPR CHOP act	UPR XBP1 act	CHOP inh	UCH37 DUB inh
CCc1nnc(NC(=O)c2cc(S(=O)(=O)N3CCOCC3)ccc2N2CCCCC2)s1	·	·	·	72*	1
CCOc1ccc(-c2nc(CSCC(=O)NC3CCCc4ccccc43)c(C)o2)cc1 (stereo not drawn)	3	1	2	87*	-1
COc1ccccc1C(=O)NN=Cc1cnc2ccccc2n1	·	·	·	·	14
Cn1cccc1-c1cc(C(=O)NN=Cc2ccccc2Cl)[nH]n1	·	·	·	·	-6
CCOc1ccc(Br)cc1C(=O)Nc1ccc(C(=O)NCC(C)C)cc1	-3	0	5	83*	0
CS(=O)(=O)c1cc([N+](=O)[O-])c(Sc2nc3ccccc3[nH]2)c([N+](=O)[O-])c1	10	-6	-5	80*	7
O=C(Nc1ccc(C(=O)O)cc1)Nc1cccc([N+](=O)[O-])c1	-3	0	-3	21	·
CCOc1ccc(NCC(=O)Nc2ccc(C)cc2C)cc1	-2	1	0	19	2
NC(=S)NN=Cc1coc2ccc(Cl)cc2c1=O	·	·	·	·	2
O=C(Cn1nnc(-c2cccc(C(F)(F)F)c2)n1)NC(=O)NCc1ccco1	-1	-1	4	90*	1
Cc1ccc(CNC(=O)c2ccc3nc4[nH]c5ccccc5c4nc3c2)cc1	·	·	·	94*	·
O=C(Oc1cccc2cccnc12)c1cccc(N2C(=O)C3C4CCC(C4)C3C2=O)c1 (stereo not drawn)	-4	2	0	84*	1
COc1cccc(/C=N/NC(=O)C(=O)Nc2ccccc2OC(F)(F)C(F)F)c1O	3	0	-3	78*	·
FC(F)(F)c1ccc(C=NNC(=S)NC2CCCCC2)cc1	·	·	·	·	3
COc1ccccc1C1Nc2cccc3cccc(c23)N1	-1	1	3	87*	-15
O=c1cc(Nc2ccc3c(c2)OCO3)[nH]c(=O)n1-c1ccc(Br)cc1	6	2	-2	77*	-6
CN(C)c1ccc(-c2nn3c(C4CCCCC4)nnc3s2)cc1	5	0	1	93*	-120
O=C(NN=Cc1c[nH]c2ccccc12)c1ccn(Cc2ccc(Cl)cc2Cl)n1	·	·	·	·	-6
CC(C)=CCCC1=CCC(C(C)=NNC(N)=O)CC1 (stereo not drawn)	·	·	·	·	11
CC(=NNC(=O)CN1CCN(Cc2ccccc2Cl)CC1)c1cccnc1	·	·	·	·	4
CC(C)CN1C(=O)/C(=C(/C#N)C(=O)NC2CCCCC2)c2ccccc21	3	-2	-3	92*	4
Cc1ccc(S(=O)(=O)N=C(c2ccccc2)N(C)S(=O)(=O)c2ccc(C)cc2)cc1	·	·	·	·	5
CCc1ccc(-c2csc(NC(=O)C3CC(=O)N(c4ccc5c(c4)OCCO5)C3)n2)cc1 (stereo not drawn)	-1	2	-4	85*	0
COc1ccccc1N(C(=O)CCl)c1cn(C(C)=O)c2ccccc12	0	35	-3	-62	5
COCc1c(C#N)c(NCc2cc(OC)c(OC)c(OC)c2)nc(C)c1[N+](=O)[O-]	0	2	-5	28	4
C=CCn1c(SCC(C)=O)nc2scc(-c3ccco3)c2c1=O	23*	1	-3	·	3
COC(=O)c1cc(OC)c(OC)cc1NC(=O)c1ccccc1	3	2	8	15	-163
